Test results taken from ChEMBL document CHEMBL1122442, “Antifertility agents. 38. Effect of the side chain and its position on the activity of 3,4-diarylchromans” (1983).
Calls of active or inactive are those of the source. No cut-off for these calls is given here.

Key:
[1] = biological target: T1, Estrogen receptor (Rattus norvegicus) (UniProt P06211+Q62986); assay: Relative binding affinity for uterine cytosol 17-beta-estradiol receptor from immature rats; N-Nil; format: protein assay
Outline: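 Competitive binding against 17β-estradiol for uterine cytosol receptor from immature Charles Foster rats aged 21-25 days; dextran-coated charcoal removes unbound steroid; expressed as relative binding affinity.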

Rattus norvegicus [2] = assay: Effective dose for anti-implantation activity in female albino rats at 10 mg/kg; IN-Inactive
Rattus norvegicus [3] = species on record: Rattus norvegicus; assay: Effective dose for antiimplantation activity in male albino rats; format: functional; conditions: in the assay text read “female” for “male”
Outline: (§1)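 Colony-bred adult female albino rats (150-170 g) mated with fertile coeval males; suspension in gum acacia given orally on days 1-7 postcoitum; positive only when implants were wholly absent from both uterine horns.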

Rattus norvegicus [4] = species on record: Rattus norvegicus; assay: Effective dose for anti-implantation activity in male albino rats; Nil; format: functional, organism-based; conditions: in the assay text read “female” for “male”; outline: as §1
[5] = biological target: T1, Estrogen receptor (Rattus norvegicus)
Rattus norvegicus [6] = assay: Effective dose for antiimplantation activity in male albino rats at 2 mg/Kg;IN-Inactive; format: functional, organism-based; conditions: in the assay text read “female” for “male”; outline: as §1
Rattus norvegicus [7] = assay: Effective dose for anti-implantation activity in female albino rats at 10 mg/kg; A-Active
[8] = biological target: T1, Estrogen receptor (Rattus norvegicus); assay: Effect on uterine weight gain in immature rats by subcutaneous dose; N-Nil; format: functional
Outline: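 Immature rats (25-30 g); dosed subcutaneously once daily for 3 days in 0.2 mL saline/propylene glycol (1:1, v/v); estrogenicity read as uterine weight gain.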

COc1ccc2c(c1)OC(C)(C)C(c1ccccc1)=C2c1ccccc1OCCN1CCCC1
relative binding affinity (RBA) [1]: inactive
ED100 (Rattus norvegicus [2]): inactive

COc1ccc2c(c1)OC(C)(C)C(c1ccccc1)C2c1ccc(OCCN2CCCC2)cc1 (stereo in doubt; 2) [ORMELOXIFENE]
ED100 (Rattus norvegicus [3]): 50 mg/kg/day

COc1ccc2c(c1)OC(C)(C)C(c1ccccc1)C2c1ccc(O)cc1 (centres undefined)
ED100 (Rattus norvegicus [4]): inactive
Estrogenic effect [5]: 0.2

COc1ccc2c(c1)OC(C)(C)C(c1ccccc1)C2c1ccc(OCCCN2CCCC2)cc1.Cl (centres undefined)
ED100 (Rattus norvegicus [3]): 0.3 mg/kg/day

CCN(CC)CCOc1ccc(C2c3ccc(OC)cc3OC(C)(C)C2c2ccccc2)cc1.Cl (centres undefined)
ED100 (Rattus norvegicus [3]): 0.3 mg/kg/day

COc1ccc2c(c1)OC(C)(C)C(c1ccccc1)C2c1ccc(OCCN(C)C)cc1.Cl (centres undefined)
ED100 (Rattus norvegicus [3]): 2 mg/kg/day

COc1ccc2c(c1)OC(C)(C)C(c1ccccc1)=C2c1cccc(OCCN2CCCC2)c1.Cl
ED100 (Rattus norvegicus [3]): 1 mg/kg/day

COc1ccc2c(c1)OC(C)(C)C(c1ccccc1)C2c1cccc(OCCN2CCCC2)c1 (stereo in doubt; 11)
ED100 (Rattus norvegicus [6]): inactive

COc1ccc2c(c1)OC(C)(C)C(c1ccccc1)C2c1ccc(OCCN2CCCC2)cc1 (stereo in doubt; 1)
Estrogenic effect [5]: 0.56

COc1ccc2c(c1)OC(C)(C)C(c1ccc(O)cc1)=C2c1ccccc1
ED100 (Rattus norvegicus [6]): inactive
ED100 (Rattus norvegicus [7]): Active

CC1(C)Oc2cc(O)ccc2C(c2ccc(OCCN3CCCC3)cc2)C1c1ccccc1 (centres undefined)
ED100 (Rattus norvegicus [3]): 0.25 mg/kg/day
Estrogenic effect [5]: 11.8

COc1ccc2c(c1)OC(C)(C)C(c1ccccc1)=C2c1ccc(OCCN2CCCC2)cc1
ED100 (Rattus norvegicus [3]): 5 mg/kg/day

COc1ccc2c(c1)OC(C)(C)C(c1ccccc1)C2c1cccc(OCCN2CCCC2)c1 (stereo in doubt; 22)
ED100 (Rattus norvegicus [6]): inactive

COc1ccc2c(c1)OC(C)(C)C(c1ccccc1)C2c1ccccc1OCCN1CCCC1 (centres undefined)
relative binding affinity (RBA) [1]: inactive
ED100 (Rattus norvegicus [6]): inactive

COc1ccc2c(c1)OC(C)(C)C(c1ccc(OCCN3CCCC3)cc1)=C2c1ccccc1
relative binding affinity (RBA) [1]: inactive
ED100 (Rattus norvegicus [6]): inactive

COc1ccc2c(c1)OC(C)(C)C(c1ccc(O)cc1)C2c1ccccc1 (stereo in doubt; 33)
ED100 (Rattus norvegicus [3]): 1 mg/kg/day

COc1ccc2c(c1)OC(C)(C)C(c1ccc(OCCN3CCCC3)cc1)C2c1ccccc1 (centres undefined)
relative binding affinity (RBA) [1]: inactive
ED100 (Rattus norvegicus [3]): 2 mg/kg/day
ED100 (Rattus norvegicus [6]): inactive
Estrogenic effect [5]: 2.2

COc1ccc2c(c1)OC(C)(C)C(c1ccccc1)C2c1ccc(OCCN2CCCC2)cc1 (stereo in doubt; 1) [ORMELOXIFENE]
ED100 (Rattus norvegicus [3]): 0.25 mg/kg/day

COc1ccc2c(c1)OC(C)(C)C(c1ccc(O)cc1)C2c1ccccc1 (stereo in doubt; 31)
ED100 (Rattus norvegicus [2]): inactive

COc1ccc2c(c1)OC(C)(C)C(c1ccccc1)C2c1ccc(OCCN2CCCC2)cc1 (stereo in doubt; 2)
Estrogenic effect [8]: inactive
